Test results from ChEMBL document CHEMBL1145253, “Synthesis and evaluation of 3D templates based on a taxane skeleton to circumvent P-glycoprotein-associated multidrug resistance of cancer” (Bioorg Med Chem Lett, 2005).

Legend:
KB 3-1 = experiment: Inhibitory concentration against human KB-3-1 cells; type: functional, cell-based
Procedure, shortened: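 Cytotoxicity IC50 in two human KB lines: KB-G2, a multidrug-resistant line overexpressing P-glycoprotein (Val-185) and resistant to paclitaxel and vinblastine, and its parental drug-sensitive KB-3-1 line as the control. Both lines came from an outside academic lab.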

KB-G2 = experiment: Inhibitory concentration against KB-G2 cells; settings: Homo sapiens
[1] = molecular target: ATP-dependent translocase ABCB1 (Homo sapiens, UniProt P08183); experiment: Michaelis-Menten constant for human P-glycoprotein expressed in Sf9 cells
ATP-dependent translocase ABCB1, sequence (P08183 whole entry): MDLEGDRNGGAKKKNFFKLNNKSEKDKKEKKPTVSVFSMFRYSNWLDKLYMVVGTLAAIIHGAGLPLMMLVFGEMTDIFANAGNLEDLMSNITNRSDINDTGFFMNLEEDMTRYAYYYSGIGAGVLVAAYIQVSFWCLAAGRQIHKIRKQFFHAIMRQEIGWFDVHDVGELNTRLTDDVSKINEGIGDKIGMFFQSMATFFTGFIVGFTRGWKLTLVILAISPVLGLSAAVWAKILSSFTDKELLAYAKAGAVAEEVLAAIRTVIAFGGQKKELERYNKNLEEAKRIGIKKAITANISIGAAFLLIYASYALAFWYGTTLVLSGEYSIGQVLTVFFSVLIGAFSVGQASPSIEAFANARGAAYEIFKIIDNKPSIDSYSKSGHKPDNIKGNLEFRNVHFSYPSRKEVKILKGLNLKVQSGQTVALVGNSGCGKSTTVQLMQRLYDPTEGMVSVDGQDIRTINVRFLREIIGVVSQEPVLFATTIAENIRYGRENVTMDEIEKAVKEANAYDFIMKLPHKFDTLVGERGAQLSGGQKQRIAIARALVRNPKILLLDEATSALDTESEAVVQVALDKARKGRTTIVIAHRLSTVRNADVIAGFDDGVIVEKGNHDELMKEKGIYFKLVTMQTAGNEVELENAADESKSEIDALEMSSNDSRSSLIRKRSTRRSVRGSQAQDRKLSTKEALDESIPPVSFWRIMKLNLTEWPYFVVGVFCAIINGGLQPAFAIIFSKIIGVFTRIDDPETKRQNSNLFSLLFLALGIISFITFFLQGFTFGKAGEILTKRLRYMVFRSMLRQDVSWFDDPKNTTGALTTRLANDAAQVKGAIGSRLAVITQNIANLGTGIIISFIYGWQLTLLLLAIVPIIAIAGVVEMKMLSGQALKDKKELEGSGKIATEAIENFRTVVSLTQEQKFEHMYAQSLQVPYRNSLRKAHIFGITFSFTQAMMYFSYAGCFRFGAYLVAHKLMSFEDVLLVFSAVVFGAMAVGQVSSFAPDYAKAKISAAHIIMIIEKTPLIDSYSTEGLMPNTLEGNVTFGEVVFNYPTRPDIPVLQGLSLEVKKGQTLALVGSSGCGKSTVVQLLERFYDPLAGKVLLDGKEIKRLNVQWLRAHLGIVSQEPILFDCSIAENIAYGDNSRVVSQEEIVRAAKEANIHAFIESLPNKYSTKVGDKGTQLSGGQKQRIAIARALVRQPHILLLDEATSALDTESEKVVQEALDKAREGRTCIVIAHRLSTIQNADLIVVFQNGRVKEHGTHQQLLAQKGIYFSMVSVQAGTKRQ

Compound	IC50 (KB 3-1)	IC50 (KB-G2)	Km [1]
CC1=C2COCc3ccccc3[C@@H]3OC(=O)O[C@@]3(CC1)C2(C)C	> 50 µM	> 50 µM	
COCOc1ccc2c(c1)[C@@H]1OC(=O)O[C@]13CCC(C)=C(CC2=O)C3(C)C	> 50 µM	> 50 µM	
COc1ccc(CCN(C)CCCC(C#N)(c2ccc(OC)c(OC)c2)C(C)C)cc1OC (stereo not given)			2000 nM
CC(=O)O[C@H]1C(=O)[C@@]2(C)[C@H]([C@H](OC(=O)c3ccccc3)[C@]3(O)C[C@H](OC(=O)[C@H](O)[C@@H](NC(=O)c4ccccc4)c4ccccc4)C(C)=C1C3(C)C)[C@]1(OC(C)=O)CO[C@@H]1C[C@@H]2O [PACLITAXEL]	0.0021 µM	0.6 µM	700 nM
COCOc1cccc2c1[C@@H]1OC(=O)O[C@]13CCC(C)=C(CO2)C3(C)C	> 50 µM	> 50 µM	
COCOc1ccc2c(c1)[C@@H]1OC(=O)O[C@]13CCC(C)=C(CO2)C3(C)C	> 50 µM	> 50 µM	

The next lines start with the values.

IC50 (KB 3-1)	IC50 (KB-G2)	Km [1]	Compound
> 50 µM	> 50 µM		CC1=C2CC(=O)c3ccccc3[C@@H]3OC(=O)O[C@@]3(CC1)C2(C)C
> 50 µM	> 50 µM		CC1=C2COc3ccccc3[C@@H]3OC(=O)O[C@@]3(CC1)C2(C)C
> 50 µM	> 50 µM		COCOc1ccc2c(c1)[C@@H]1OC(=O)O[C@]13CCC(C)=C(COC2)C3(C)C
> 50 µM	> 50 µM		C=C1C2(C)CC[C@]3(OC(=O)O[C@H]3c3c(OCOC)cccc3C2=O)C1(C)C
